Our source for the Drug metabolism and Activity values is ChEMBL document CHEMBL4270555, “Synthesis and biological evaluation of magnolol derivatives as melatonergic receptor agonists with potential use in depression” (Eur J Med Chem, 2018).

Activity calls are given as the source filed them. The rule behind the calls is not given here.

The nature of data set [1]: Drug metabolism in Sprague-Dawley rat plasma assessed as (2R,2'R,3S,3'S,4S,4'S,5R,5'R,6S,6'S)-6,6'-(5,5'-diallylbiphenyl-2,2'-diyl)bis(oxy)bis(2-(hydroxymethyl)tetrahydro-2H-pyran-3,4,5-triol) formation at 100 mg/kg, po by UPLC-IT-TOF-MS analysis. The settings on record: in vivo. It counts as ADME, organism-based. In outline: (§1)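 Rats (n = 6) housed in metabolic cages received 100.0 mg/kg orally; controls received 0.5% CMC-Na. Plasma, urine and faeces were collected and analyzed by LC-IT-TOF-MS on a C18 column at 30 °C. Gradient 5–100% acetonitrile with 0.05% formic acid over 18 min at 0.2 mL/min; positive and negative ion MS/MS.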

A short description of data set [2]: Drug metabolism in Sprague-Dawley rat urine assessed as (2S,3R,4S,5S,6R)-2-(5'-allyl-2'-hydroxy-5-(1-hydroxyallyl)biphenyl-2-yloxy)-6-(hydroxymethyl)tetrahydro-2H-pyran-3,4,5-triol formation at 100 mg/kg, po by UPLC-IT-TOF-MS analysis. It is filed as ADME, organism-based. The following applies: in vivo. In a few lines: (§2)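 Male/unspecified SD rats (n = 6) housed individually in metabolic cages, dosed orally at 100.0 mg/kg; controls given 0.5% CMC-Na orally. Plasma, urine and faeces collected. LC-IT-TOF-MS on C18 column at 30 °C, formic acid (0.05%) water/acetonitrile gradient 5–100% B over 18 min, 0.2 mL/min; positive and negative ion modes with automatic MS/MS.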

Data set [3] concerns Mus musculus. As to the kind of experiment: Decrease in dopamine level in Kunming mouse hypothalamus at 40 mg/kg, po treated for 7 days by HPLC-ECD analysis. It is filed as functional, organism-based. In a few lines: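 Male Kunming mice received vehicle or 40 mg/kg for 7 days, then were killed by cervical dislocation and the brain regions dissected on ice. Tissue was homogenized in ice-cold 0.2 M perchloric acid with 0.1 mM EDTA and centrifuged at 15,000 rpm, 20 min, 4 °C. Supernatant was analyzed by HPLC-ECD (+0.50 V; phosphate/octanesulfonate mobile phase, pH 3.0). Results in ng/g, mean ± SEM.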

A short description of data set [4]: Drug metabolism in Sprague-Dawley rat urine assessed as 2S,3S,4S,5R,6S)-6-(5,5'-diallyl-2'-((2S,3R,4S,5S,6R)-3,4,5-trihydroxy-6-(hydroxymethyl)tetrahydro-2H-pyran-2-yloxy)biphenyl-2-yloxy)-3,4,5-trihydroxytetrahydro-2H-pyran-2-carboxylic acid formation at 100 mg/kg, po by UPLC-IT-TOF-MS analysis. It counts as ADME, organism-based. The settings on record: in vivo. In a few lines: as §2

The test system of data set [5] is Mus musculus. Put plainly: Antidepressant activity in Kunming mouse assessed as decrease in immobility duration at 40 mg/kg, po by forced swim test relative to control. It counts as functional. The arrangement: scale not given: the % may be the effect or the level left. In outline:
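Male Kunming mice (18–20 g) given 10, 20 or 40 mg/kg orally; fluoxetine and agomelatine 20 mg/kg as references. Each mouse swam 6 min in a cylinder (25 × 15 cm) holding 10 cm of water at 25 ± 1 °C. Immobility over the last 4 min was scored by video tracking; n = 10, mean ± SEM versus vehicle.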

Data set [6] is described as follows: Drug metabolism in Sprague-Dawley rat feces assessed as 5,5'-diallylbiphenyl-2,2'-diol formation at 100 mg/kg, po by UPLC-IT-TOF-MS analysis. It is filed as ADME, organism-based. The following applies: in vivo. In a few lines: as §1
A short description of data set [7]: Drug metabolism in Sprague-Dawley rat feces assessed as 5,5'-bis(1-hydroxyallyl)biphenyl-2,2'-diol formation at 100 mg/kg, po by UPLC-IT-TOF-MS analysis. The settings on record: in vivo. It is filed as ADME, organism-based. In outline: as §1
Data set [8] is described as follows: Drug metabolism in Sprague-Dawley rat feces assessed as 5'-(1-hydroxyallyl)-5-(1-hydroxypropyl)-2'-((2S,3R,4S,5S,6R)-3,4,5-trihydroxy-6-(hydroxymethyl)tetrahydro-2H-pyran-2-yloxy)biphenyl-2-yl hydrogen sulfate formation at 100 mg/kg, po by UPLC-IT-TOF-MS analysis. It counts as ADME, organism-based. The following applies: in vivo. In outline: as §1
The nature of data set [9]: Drug metabolism in Sprague-Dawley rat urine assessed as 5'-(1-hydroxyallyl)-5-(1-hydroxypropyl)-2'-((2S,3R,4S,5S,6R)-3,4,5-trihydroxy-6-(hydroxymethyl)tetrahydro-2H-pyran-2-yloxy)biphenyl-2-yl hydrogen sulfate formation at 100 mg/kg, po by UPLC-IT-TOF-MS analysis. The following applies: in vivo. It is filed as ADME, organism-based. In a few lines: as §2
The subject of data set [10] is Rattus norvegicus. As to the kind of experiment: Toxicity in Sprague-Dawley rat assessed as caustic injuries at 2000 mg/kg, po measured over 4 hrs. The settings on record: in vivo. It is filed as organism-based. In a few lines:
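Following OECD 425, adult SD rats (180–220 g), six per group: vehicle (0.5% CMC-Na) controls, plus males and females given 2000 mg/kg orally. Watched continuously for 4 h for behaviour, breathing, cutaneous, sensory and gastrointestinal signs, then hourly to 24 h and every 6 h for the next 48 h.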

Data set [11] relates to Rattus norvegicus. Put plainly: Toxicity in Sprague-Dawley rat assessed as change in behaviour at 2000 mg/kg, po measured continuously for first 4 hrs followed by measured every hour for next 24 hrs and at 6 hrs intervals for following 48 hrs post dose. It is filed as organism-based. The following applies: in vivo. In a few lines: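 Followed OECD 425 in adult SD rats (180–220 g), three groups of six. Vehicle control received 0.5% CMC-Na orally; separate male and female groups received 2000 mg/kg orally. Endpoints observed: behaviour, breathing, cutaneous effects, sensory nervous system responses, gastrointestinal effects and deaths.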

Data set [12] in a line: Drug metabolism in Sprague-Dawley rat feces assessed as 5,5'-diallyl-2'-hydroxybiphenyl-2-yl hydrogen sulfate formation at 100 mg/kg, po by UPLC-IT-TOF-MS analysis. It counts as ADME, organism-based. The following applies: in vivo. In a few lines:
as §1

Data set [13] has as its system Mus musculus. Put plainly: Toxicity in Kunming mouse assessed as effect in spontaneous locomotor activity by measuring total number of line crosses at 10 to 40 mg/kg, po by open field test. It is filed as organism-based. The settings on record: in vivo. In outline:
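Male Kunming mice, 18–20 g, group-housed at 22 ± 2 °C on 12 h light/dark, given oral doses of 10, 20 or 40 mg/kg before behavioural testing. Each animal placed in the centre of a black open-field box (24 × 24 × 40 cm) for 30 s adaptation, then explored freely for 6 min. Line crossings and distance recorded. Mean ± SEM, n = 10.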

In data set [14] the test system is Mus musculus. As to the kind of experiment: Effect on 5-hydroxytryptamine level in Kunming mouse frontal cortex at 40 mg/kg, po treated for 7 days by HPLC-ECD analysis. It counts as functional, organism-based. In outline: (§3)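 Male Kunming mice (18–20 g) given vehicle or 40 mg/kg for 7 days, then killed by cervical dislocation. Frontal cortex, hippocampus, striatum, hypothalamus and thalamus dissected on ice, homogenized in ice-cold 0.2 M perchloric acid with 0.1 mM EDTA, centrifuged 15,000 rpm, 20 min, 4 °C. Supernatant analysed by HPLC-ECD at +0.50 V; phosphate/octanesulfonate mobile phase pH 3.0 with 12% methanol. Levels in ng/g, mean ± SEM.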

Data set [15] can be described thus: Drug metabolism in Sprague-Dawley rat urine assessed as (2R,2'R,3S,3'S,4S,4'S,5R,5'R,6S,6'S)-6,6'-(5,5'-diallylbiphenyl-2,2'-diyl)bis(oxy)bis(2-(hydroxymethyl)tetrahydro-2H-pyran-3,4,5-triol) formation at 100 mg/kg, po by UPLC-IT-TOF-MS analysis. It counts as ADME, organism-based. The settings on record: in vivo. In a few lines: as §2
Data set [16] is described as follows: Drug metabolism in Sprague-Dawley rat urine assessed as 5-allyl-5'-(1-hydroxyallyl)-2'-((2S,3R,4S,5S,6R)-3,4,5-trihydroxy-6-(hydroxymethyl)tetrahydro-2H-pyran-2-yloxy)biphenyl-2-yl hydrogen sulfate formation at 100 mg/kg, po by UPLC-IT-TOF-MS analysis. The settings on record: in vivo. It counts as ADME, organism-based. In a few lines:
as §2

The subject of data set [17] is Mus musculus. Put plainly: Increase in norepinephrine level in Kunming mouse hypothalamus at 40 mg/kg, po treated for 7 days by HPLC-ECD analysis. It counts as functional, organism-based. In outline:
as §3

Turning to `C=CCc1ccc(O)c(-c2cc(CC=C)ccc2O[C@@H]2O[C@H](CO)[C@@H](O)[C@H](O)[C@H]2O)c1`, the Drug metabolism result in [1] is listed as “Metabolite_Notdetected”; in [2] it was “Metabolite_Detected”; in data set [4], “Metabolite_Detected”; in [6] it was “Metabolite_Detected”; in data set [7], “Metabolite_Detected”; in data set [8], “Metabolite_Notdetected”. For the same compound, the Drug metabolism result in [9] was “Metabolite_Detected”; in [12], “Metabolite_Detected”; in [15], “Metabolite_Detected”; in data set [16] it was “Metabolite_Notdetected”. The result with Mus musculus [3] and in the data set on Mus musculus [17] was Active. Besides, the Activity is listed as 37.66% with Mus musculus [5], “Non-Toxic” in the data set on Rattus norvegicus [10], “Non-Toxic” in the data set on Rattus norvegicus [11] and “Non-Toxic” in the data set with Mus musculus [13]. Further, in the data set on Mus musculus [14], the outcome was inactive.
